Experimental data published in ChEMBL document CHEMBL1158823, “Extraction, hemisynthesis, and synthesis of canthin-6-one analogues. Evaluation of their antifungal activities” (2005).
In brackets after ≈: the same amount, converted by molar mass.

How the values were obtained:
Format in all cases: functional
[1] = system: Candida albicans; test: Antifungal activity against Candida albicans ATCC 10231
Procedure, shortened: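 Bioautographic assay against Candida albicans CIP 4872 (also listed as ATCC 10231 and NIH 3147), with the minimal inhibitory concentration (MIC) estimated.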

[2] = system: Cryptococcus neoformans; test: Antifungal activity against Cryptococcus neoformans H99
Procedure, shortened: (§1)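 Bioautographic assay, with the minimal inhibitory concentration (MIC) estimated from it.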

[3] = system: Saccharomyces cerevisiae; test: Antifungal activity against Saccharomyces cerevisiae ATCC 26.01; procedure, shortened: as §1
[4] = system: Trichophyton mentagrophytes; test: Antifungal activity against Trichophyton mentagrophytes var. interdigitale CPCM 06.99; procedure, shortened: as §1
[5] = system: Aspergillus fumigatus; test: Antifungal activity against Aspergillus fumigatus 04-486; procedure, shortened: as §1

SMILES	MIC ([1]; read-out: MIC) [µM]	MIC ([2]; var grubii H99, read-out: MIC) [µM]	MIC ([3]; read-out: MIC) [µM]	MIC [4] [µM]	MIC [5] [µM]	MIC [1] [µM]	MIC ([2]; var grubii H99) [µM]	MIC [3] [µM]
O=c1ccc2c3c(cc[n+]2[O-])c2ccccc2n13	> 200	> 200	53 (≈ 12.5 µg/mL)	> 200	> 200	–	–	–
O=c1ccc2c3c(cc[n+]2CCBr)c2ccccc2n13	> 200	> 200	7.7	> 200	> 200	–	–	–
CCCC[n+]1ccc2c3ccccc3n3c(=O)ccc1c23	124	> 200	124	> 200	> 200	–	–	–
O=c1ccc2nccc3c4ccccc4n1c23 [CANTHIN-6-ONE]	56.8 (≈ 12.5 µg/mL)	14.2 (≈ 3.13 µg/mL)	14.2 (≈ 3.13 µg/mL)	7.1 (≈ 1.56 µg/mL)	14.2 (≈ 3.13 µg/mL)	–	–	–
CC(=O)N1CCN(c2ccc(OCC3COC(Cn4ccnc4)(c4ccc(Cl)cc4Cl)O3)cc2)CC1 (centres undefined) [KETOCONAZOLE]	2.9 (≈ 1.54 µg/mL)	5.9 (≈ 3.14 µg/mL)	5.9 (≈ 3.14 µg/mL)	23.5 (≈ 12.5 µg/mL)	94.2 (≈ 50.1 µg/mL)	–	–	–

Next, values leading:

MIC ([1]; read-out: MIC) [µM]	MIC ([2]; var grubii H99, read-out: MIC) [µM]	MIC ([3]; read-out: MIC) [µM]	MIC [4] [µM]	MIC [5] [µM]	MIC [1] [µM]	MIC ([2]; var grubii H99) [µM]	MIC [3] [µM]	SMILES
100 (≈ 25 µg/mL)	200 (≈ 50.1 µg/mL)	50 (≈ 12.5 µg/mL)	> 200	> 200	–	–	–	COc1ccc2c(c1)c1ccnc3ccc(=O)n2c31
146 (≈ 50 µg/mL)	> 200	> 200	–	> 200	–	–	–	COc1c2c(c3ccc(=O)oc3c1/C=C\C(C)(C)O)OC(C)(C)C=C2
–	–	–	–	–	13.1 (≈ 3.12 µg/mL)	13.1 (≈ 3.12 µg/mL)	13.1 (≈ 3.12 µg/mL)	O=c1ccc2nccc3c4ccc(F)cc4n1c23
–	–	–	–	–	> 200	> 200	> 200	Cc1cc2c3ccccc3n3c(=O)ccc(n1)c23
53.2 (≈ 12.5 µg/mL)	106 (≈ 24.9 µg/mL)	53.2 (≈ 12.5 µg/mL)	106 (≈ 24.9 µg/mL)	> 200	–	–	–	Nc1cc(=O)n2c3ccccc3c3ccnc1c32
> 200	50 (≈ 12.5 µg/mL)	50 (≈ 12.5 µg/mL)	6.3 (≈ 1.58 µg/mL)	50 (≈ 12.5 µg/mL)	–	–	–	COc1cc2nccc3c4ccccc4n(c1=O)c23 [5-METHOXYCANTHINONE]
146 (≈ 50 µg/mL)	> 200	> 200	–	> 200	–	–	–	COc1c2c(c3ccc(=O)oc3c1/C=C/C(C)(C)O)OC(C)(C)C=C2 [AVICENNOL]
